Data: ChEMBL document CHEMBL5678798 (Clin Cancer Res, 2009)
Active and inactive are the calls of the source. The calls are words filed in the database; no cut-off is given here.

Legend:
[1] = Cytotoxicity against HMEC cells assessed as reduction in cell viability after 72 hrs by CellTiter-Glo assay; type: toxicity, cell-based; settings: human
Summary of the method: (§1)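 Cells seeded in 96-well plates, left overnight at 37°C, then exposed to a range of test concentrations for 72 h. Viability read by CellTiter-Glo luminescence; IC50 from four-parameter curve fit. Lines kept at 37°C, 5% CO2, in recommended growth medium.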

[2] = biological target: Tyrosine-protein kinase ITK/TSK (Homo sapiens, UniProt Q08881); test: Inhibition of ITK (unknown origin)
[3] = Inhibition of […] N-terminal 6His-tagged full length human P110delta/full length human p85beta expressed in baculovirus infected Sf21 cells at 3 uM by filter binding assay relative to control; settings: condition cancer
[4] = biological target: Calcium/calmodulin-dependent protein kinase type IV (Homo sapiens) (UniProt Q16566); test: Inhibition of C-terminal His6-tagged recombinant full length human CaMKIV expressed in baculovirus infected Sf21 cells at 3 uM by filter binding assay relative to control
Summary of the method: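 KinaseProfiler panel of 233 kinases: radiometric filter-binding activity assays with compound at 0.3 or 3 µmol/L. Read-out is percent inhibition.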

[5] = Antiproliferative activity against human RDES cells assessed as reduction in cell viability after 72 hrs by CellTiter-Glo assay; type: functional, cell-based; settings: RD-ES; summary of the method: as §1
[6] = biological target: Tyrosine-protein kinase HCK (Homo sapiens, UniProt P08631); test: Inhibition of N-terminal 6His-tagged recombinant human Hck (230 to 497 residues) expressed in baculovirus infected Sf21 cells by filter binding assay
[7] = Inhibition of N-terminal His6-tagged recombinant full-length human CDK5/N-terminal GST-tagged recombinant full-length human p35 expressed in baculovirus infected Sf21 cells at 0.3 uM by filter binding assay relative to control; settings: condition cancer
Summary of the method: (§2)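 Outsourced single-concentration screen in a commercial panel of 233 protein kinases, run as radiometric filter-binding activity assays. Test agent was tested at 0.3 or 3 µmol/L, as given in each line, from a 10 mmol/L DMSO stock. Activity is expressed as percent inhibition relative to control.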

[8] = biological target: Discoidin domain-containing receptor 2 (Homo sapiens) (UniProt Q16832); test: Inhibition of N-terminal His6-tagged recombinant human DDR2 (467 to end residues) expressed in baculovirus infected Sf21 cells at 0.3 uM by filter binding assay relative to control
[9] = biological target: Serine/threonine-protein kinase pim-1 (Homo sapiens) (UniProt P11309); test: Inhibition of N-terminal GST-tagged recombinant human full-length Pim-1 expressed in Escherichia coli cells at 0.3 uM by filter binding assay relative to control; summary of the method: as §2
[10] = biological target: Aurora kinase B (Homo sapiens, UniProt Q96GD4); test: Inhibition of Aurora B (unknown origin)
[11] = tested on: L-363; test: Antiproliferative activity against human L-363 cells assessed as reduction in cell viability after 72 hrs by CellTiter-Glo assay; type: functional, cell-based; settings: L-363, 72 h; summary of the method: as §1
[12] = biological target: BDNF/NT-3 growth factors receptor (Homo sapiens) (UniProt Q16620); test: Inhibition of N-terminal His6 tagged recombinant human TrkB (455 to end residues) expressed in baculovirus infected Sf21 cells at 0.3 uM by filter binding assay relative to control; summary of the method: as §2
[13] = biological target: Serine/threonine-protein kinase PLK2 (Homo sapiens) (UniProt Q9NYY3); test: Inhibition of human Snk at 3 uM by filter binding assay relative to control
[14] = biological target: Tyrosine-protein kinase Fes/Fps (Homo sapiens, UniProt P07332); test: Inhibition of N-terminal His6-tagged recombinant full length human Fes expressed in baculovirus infected Sf21 cells by filter binding assay
[15] = biological target: Protein kinase C alpha type (Homo sapiens) (UniProt P17252); test: Inhibition of N-terminal His6 tagged recombinant full-length human PKCalpha expressed in baculovirus infected Sf21 cells at 3 uM by filter binding assay relative to control; summary of the method: as §2
[16] = tested on: NCI-H929; test: Induction of cell cycle arrest in human NCI-H929 cells assessed as decrease in cells accumulation at S phase at 0.03 to 10 uM incubated for 24 to 48 hrs by propidium iodide staining based flow cytometric analysis; type: functional; settings: dose 0.03-10 µM, time lower 24.0 hrs, time upper […]
Summary of the method: (§3)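 COLO 205, MCF-7 or NCI-H929 cells seeded in 96-well plates overnight at 37°C, then exposed to DMSO or increasing compound concentrations for 24 or 48 h. Fixed and stained with propidium iodide (Vindelov method), then analysed by flow cytometry for sub-G1, G1, S and G2-M fractions. Experiment repeated twice.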

[17] = biological target: Serine/threonine-protein kinase PAK 4 (Homo sapiens) (UniProt O96013); test: Inhibition of N-terminal His6/C-terminal GST-tagged recombinant human PAK4 (295 to end residues) expressed in baculovirus infected Sf21 cells at 3 uM by filter binding assay relative to control
[18] = biological target: TGF-beta receptor type-1 (Homo sapiens, UniProt P36897); test: Inhibition of ALK5 (unknown origin)
[19] = biological target: Casein kinase I isoform gamma-3 (Homo sapiens, UniProt Q9Y6M4); test: Inhibition of N-terminal 6His-tagged recombinant human CK1gamma3 (1 to 330 residues) expressed in baculovirus infected Sf21 cells by filter binding assay
[20] = biological target: Insulin-like growth factor 1 receptor (Homo sapiens, UniProt P08069); test: Inhibition of N-terminal 6His-tagged recombinant human IGF-1R (959 to end residues) expressed in baculovirus infected Sf21 cells by filter binding assay
[21] = tested on: COLO 205; test: Induction of cell cycle arrest in human COLO 205 cells assessed as effect on sub-2N-DNA content at 0.03 to 10 uM incubated for 24 to 48 hrs by propidium iodide staining based flow cytometric analysis; type: functional; settings: dose 0.03-10 µM, time lower 24.0 hrs, time upper […]; summary of the method: as §3
[22] = biological target: Serine/threonine-protein kinase tousled-like 2 (Homo sapiens) (UniProt Q86UE8); test: Inhibition of N-terminal 6His-tagged recombinant human TLK2 (388 to end residues) expressed in baculovirus infected Sf21 cells at 3 uM by filter binding assay relative to control; summary of the method: as §2
[23] = biological target: MAP kinase-interacting serine/threonine-protein kinase 2 (Homo sapiens) (UniProt Q9HBH9); test: Inhibition of N-terminal 6His-tagged recombinant human full-length Mnk2 expressed in baculovirus infected Sf21 cells at 3 uM by filter binding assay relative to control; summary of the method: as §2
[24] = Antitumor activity against mouse NIH-3T3/LISN cells implanted in nu/nu CD-1 mouse assessed as reduction in tumor growth at 30 mg/kg, po for 21 days relative to control; type: functional; settings: 504 h, time 21 day, read-out: TGI
Summary of the method: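 Exponentially growing cells implanted s.c. in the right flank of 8–10-wk-old female athymic nu/nu CD-1 mice. At 150–200 mm3, block-randomized by tumor size into groups of eight. Oral dosing once or twice daily for 21 d; vehicle 20% sulfobutylether-β-cyclodextrin, pH 3.5. Calipers twice weekly; volume = length×width²/2. Growth inhibition = 100×[1 − treated growth/vehicle growth].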

[25] = biological target: Receptor-type tyrosine-protein kinase FLT3 (Homo sapiens, UniProt P36888); test: Inhibition of N-terminal GST tagged recombinant human Flt3 (564 to end residues) expressed in Sf21 cells by filter binding assay

Chain of Aurora kinase B (Q96GD4 whole entry): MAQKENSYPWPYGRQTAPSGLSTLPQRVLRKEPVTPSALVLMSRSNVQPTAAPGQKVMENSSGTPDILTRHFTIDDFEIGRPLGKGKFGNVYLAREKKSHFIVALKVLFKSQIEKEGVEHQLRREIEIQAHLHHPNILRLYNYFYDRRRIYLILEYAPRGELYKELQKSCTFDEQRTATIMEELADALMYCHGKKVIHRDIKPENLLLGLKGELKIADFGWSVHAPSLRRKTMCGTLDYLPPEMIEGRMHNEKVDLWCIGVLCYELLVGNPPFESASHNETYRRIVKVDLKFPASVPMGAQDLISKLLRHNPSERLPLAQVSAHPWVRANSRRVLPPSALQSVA
Chain of Serine/threonine-protein kinase pim-1 (Homo sapiens) (P11309 whole entry, looked up): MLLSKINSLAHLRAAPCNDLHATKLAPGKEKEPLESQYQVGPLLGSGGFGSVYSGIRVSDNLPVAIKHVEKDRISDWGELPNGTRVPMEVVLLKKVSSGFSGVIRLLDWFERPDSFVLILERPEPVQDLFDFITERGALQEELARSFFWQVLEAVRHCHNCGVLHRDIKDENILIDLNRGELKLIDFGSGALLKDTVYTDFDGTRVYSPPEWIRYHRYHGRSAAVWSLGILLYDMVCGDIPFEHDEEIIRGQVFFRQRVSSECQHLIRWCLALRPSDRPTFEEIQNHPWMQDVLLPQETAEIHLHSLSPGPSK
Chain of Tyrosine-protein kinase ITK/TSK (Q08881 whole entry): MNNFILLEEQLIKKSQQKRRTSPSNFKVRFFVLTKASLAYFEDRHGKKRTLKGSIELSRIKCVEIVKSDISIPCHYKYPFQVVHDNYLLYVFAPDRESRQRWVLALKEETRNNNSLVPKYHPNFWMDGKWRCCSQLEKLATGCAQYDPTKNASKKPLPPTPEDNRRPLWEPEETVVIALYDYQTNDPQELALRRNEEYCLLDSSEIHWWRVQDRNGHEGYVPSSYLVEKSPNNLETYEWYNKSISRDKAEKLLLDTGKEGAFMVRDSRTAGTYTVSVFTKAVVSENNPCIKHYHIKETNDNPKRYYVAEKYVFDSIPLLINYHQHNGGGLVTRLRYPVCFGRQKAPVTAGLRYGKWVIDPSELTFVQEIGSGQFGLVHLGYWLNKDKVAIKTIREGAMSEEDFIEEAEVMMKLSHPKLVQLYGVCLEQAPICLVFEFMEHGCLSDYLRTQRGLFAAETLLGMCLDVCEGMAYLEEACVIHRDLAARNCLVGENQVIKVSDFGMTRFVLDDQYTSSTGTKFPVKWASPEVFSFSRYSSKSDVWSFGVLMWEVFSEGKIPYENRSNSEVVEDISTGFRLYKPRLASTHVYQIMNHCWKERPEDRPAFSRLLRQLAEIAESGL
Chain of Serine/threonine-protein kinase tousled-like 2 (Homo sapiens) (Q86UE8 whole entry, looked up): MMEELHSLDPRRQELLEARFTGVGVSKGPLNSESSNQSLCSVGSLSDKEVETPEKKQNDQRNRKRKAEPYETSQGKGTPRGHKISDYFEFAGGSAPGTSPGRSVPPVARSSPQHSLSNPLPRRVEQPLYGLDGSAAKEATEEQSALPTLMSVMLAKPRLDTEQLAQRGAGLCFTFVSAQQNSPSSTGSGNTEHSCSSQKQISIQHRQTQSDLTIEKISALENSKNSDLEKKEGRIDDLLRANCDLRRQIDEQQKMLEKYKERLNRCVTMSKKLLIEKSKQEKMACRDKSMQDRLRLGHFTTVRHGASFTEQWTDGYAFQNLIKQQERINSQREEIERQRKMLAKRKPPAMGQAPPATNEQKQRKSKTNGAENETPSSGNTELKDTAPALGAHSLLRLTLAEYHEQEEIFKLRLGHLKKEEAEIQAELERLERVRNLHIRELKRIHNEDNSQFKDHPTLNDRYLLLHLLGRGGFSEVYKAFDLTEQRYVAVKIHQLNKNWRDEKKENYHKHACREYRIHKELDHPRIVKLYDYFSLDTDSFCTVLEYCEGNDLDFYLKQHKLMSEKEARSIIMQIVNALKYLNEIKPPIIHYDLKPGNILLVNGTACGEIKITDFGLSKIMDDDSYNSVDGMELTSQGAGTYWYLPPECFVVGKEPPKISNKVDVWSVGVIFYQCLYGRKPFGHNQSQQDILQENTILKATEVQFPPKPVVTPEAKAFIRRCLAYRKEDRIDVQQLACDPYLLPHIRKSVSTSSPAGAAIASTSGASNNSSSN
Chain of Serine/threonine-protein kinase PAK 4 (Homo sapiens) (O96013 whole entry, looked up): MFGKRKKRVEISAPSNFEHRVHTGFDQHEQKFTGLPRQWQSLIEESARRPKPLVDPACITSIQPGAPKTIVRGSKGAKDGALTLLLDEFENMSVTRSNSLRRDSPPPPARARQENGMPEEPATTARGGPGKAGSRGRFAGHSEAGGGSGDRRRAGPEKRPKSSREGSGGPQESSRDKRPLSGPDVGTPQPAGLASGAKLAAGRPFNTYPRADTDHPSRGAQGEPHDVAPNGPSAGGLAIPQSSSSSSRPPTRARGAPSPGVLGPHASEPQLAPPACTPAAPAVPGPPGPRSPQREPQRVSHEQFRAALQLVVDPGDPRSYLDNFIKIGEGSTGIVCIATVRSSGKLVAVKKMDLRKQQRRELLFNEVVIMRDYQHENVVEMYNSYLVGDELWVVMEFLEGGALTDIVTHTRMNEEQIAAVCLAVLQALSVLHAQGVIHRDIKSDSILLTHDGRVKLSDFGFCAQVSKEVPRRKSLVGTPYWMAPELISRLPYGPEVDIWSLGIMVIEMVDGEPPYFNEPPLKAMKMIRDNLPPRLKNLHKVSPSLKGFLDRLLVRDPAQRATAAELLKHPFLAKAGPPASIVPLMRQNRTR
Chain of Tyrosine-protein kinase Fes/Fps (P07332 whole entry): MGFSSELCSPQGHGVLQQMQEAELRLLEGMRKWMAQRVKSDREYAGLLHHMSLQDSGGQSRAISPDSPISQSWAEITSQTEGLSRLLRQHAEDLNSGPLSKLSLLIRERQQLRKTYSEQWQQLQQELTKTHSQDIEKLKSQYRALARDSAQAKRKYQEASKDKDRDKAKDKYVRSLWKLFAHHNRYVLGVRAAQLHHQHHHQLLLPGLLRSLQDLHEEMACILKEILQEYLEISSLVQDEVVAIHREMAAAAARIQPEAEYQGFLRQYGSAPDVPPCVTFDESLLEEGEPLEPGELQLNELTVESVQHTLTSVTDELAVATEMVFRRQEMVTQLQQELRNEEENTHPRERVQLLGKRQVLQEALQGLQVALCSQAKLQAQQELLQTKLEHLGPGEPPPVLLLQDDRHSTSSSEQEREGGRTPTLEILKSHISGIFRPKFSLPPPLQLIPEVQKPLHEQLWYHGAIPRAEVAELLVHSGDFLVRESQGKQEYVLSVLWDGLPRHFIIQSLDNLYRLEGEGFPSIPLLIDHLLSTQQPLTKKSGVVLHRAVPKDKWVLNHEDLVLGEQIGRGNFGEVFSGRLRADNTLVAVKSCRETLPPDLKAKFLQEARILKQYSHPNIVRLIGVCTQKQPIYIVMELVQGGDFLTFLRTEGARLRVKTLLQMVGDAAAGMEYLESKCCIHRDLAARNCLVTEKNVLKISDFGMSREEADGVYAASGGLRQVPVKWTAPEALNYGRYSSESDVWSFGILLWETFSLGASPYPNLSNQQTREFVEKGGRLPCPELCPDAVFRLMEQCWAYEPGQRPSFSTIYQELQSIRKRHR
Chain of Serine/threonine-protein kinase PLK2 (Homo sapiens) (Q9NYY3 whole entry, looked up): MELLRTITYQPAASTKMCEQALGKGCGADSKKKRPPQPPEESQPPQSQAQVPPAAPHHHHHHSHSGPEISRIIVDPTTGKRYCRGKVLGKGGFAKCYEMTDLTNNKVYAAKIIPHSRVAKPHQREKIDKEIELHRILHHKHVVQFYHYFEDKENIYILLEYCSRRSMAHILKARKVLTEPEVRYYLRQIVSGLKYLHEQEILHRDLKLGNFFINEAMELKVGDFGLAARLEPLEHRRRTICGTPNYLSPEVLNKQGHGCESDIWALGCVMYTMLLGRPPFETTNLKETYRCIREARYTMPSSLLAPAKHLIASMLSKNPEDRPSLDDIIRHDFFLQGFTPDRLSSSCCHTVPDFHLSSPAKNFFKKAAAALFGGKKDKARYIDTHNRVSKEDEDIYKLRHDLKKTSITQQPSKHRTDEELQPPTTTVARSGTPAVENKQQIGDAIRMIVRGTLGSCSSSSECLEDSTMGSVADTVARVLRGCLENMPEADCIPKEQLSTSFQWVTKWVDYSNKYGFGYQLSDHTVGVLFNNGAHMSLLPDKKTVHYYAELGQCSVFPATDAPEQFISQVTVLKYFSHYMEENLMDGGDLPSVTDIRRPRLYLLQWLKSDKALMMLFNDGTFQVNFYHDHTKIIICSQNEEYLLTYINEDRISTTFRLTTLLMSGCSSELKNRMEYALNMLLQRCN

For `CCc1cc(Nc2nccc(-c3c(-c4ccc(OC)c(C(=O)Nc5c(F)cccc5F)c4)nc4ccccn34)n2)c(OC)cc1N1CCC(N2CCN(S(C)(=O)=O)CC2)CC1`, the IC50 at 72 h [1] was > 20000 nM, the IC50 [2] was > 25000 nM and the inhibition at 3 µM [3] was 2%. It also gave an inhibition [4] of 10%, an IC50 [5] of 62 nM and an IC50 [6] of 275 nM. The inhibition at 0.3 µM [7] was -8%, the inhibition [8] was 0% and the inhibition [9] was -8%. For the same compound, the IC50 [10] was 4000 nM, the IC50 [11] was 165 nM and the inhibition [12] was 4%. It also gave an inhibition [13] of -8%, an IC50 [14] of 148 nM and an inhibition [15] of 1%. The Activity [16] was “Active”, the inhibition [17] was 0% and the IC50 [18] was > 10000 nM. The IC50 [19] was > 10000 nM, the IC50 [20] was 58 nM and the Activity [21] was “inactive”. It also gave an inhibition [22] of 0%, an inhibition [23] of 24% and an inhibition in vivo at 30 mg/kg [24] of 56%. It also gave an IC50 [25] of 2850 nM.
